Active and inactive are the calls of the source. The rule behind the calls is not given here.

The record followed here is ChEMBL document CHEMBL1151714 (J Med Chem, 2008).

The subject of data set [1] is Rattus norvegicus. The experiment in a line: Half life in Sprague-Dawley rat at 25 mg/kg, po. Details: dose 25 mg/kg, route oral. The conditions noted are these: in vivo. It is filed as ADME, organism-based. An outline of the steps: (§1)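 Rat pharmacokinetics after a single oral dose. Compounds were given at 25 or 30 mg/kg. Cmax, elimination half-life and AUC(0-∞) were determined, and oral bioavailability was calculated. Values are reported as mean ± deviation.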

Data set [2] relates to Rattus norvegicus. Nature of the data set: AUC (0 to infinity) in Sprague-Dawley rat at 25 mg/kg, po. It is filed as ADME, organism-based, Plasma. Also on record: time infinity, dose 25 mg/kg, route oral. Conditions: in vivo. An outline of the steps: (§2)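 Rats were given a single oral dose of 25 or 30 mg/kg. Maximum plasma concentration (Cmax), elimination half-life and AUC(0-∞) were derived. Oral bioavailability was also reported.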

Data set [3] deals with Rattus norvegicus. The experiment in a line: Cmax in Sprague-Dawley rat at 25 mg/kg, po. It is filed as ADME, organism-based. Also on record: dose 25 mg/kg, route oral. Conditions: in vivo.
Data set [4] concerns Rattus norvegicus. Nature of the data set: Bioavailability in Sprague-Dawley rat at 25 mg/kg, po. The class given is ADME, organism-based. The conditions noted are these: in vivo. An outline of the steps:
as §1

Data set [5] has as its target Baculoviral IAP repeat-containing protein 3 (Homo sapiens, UniProt Q13489). Nature of the data set: Displacement of fluorescently tagged SM5F from human cIAP-2 BIR3 expressed in Escherichia coli BL21 cells by fluorescence polarization assay. (In general: In fluorescence polarisation assays a small probe gives low polarisation when free and higher when bound to something large.)

Data set [6] deals with MDA-MB-231. Nature of the data set: cells. The conditions noted are these: Homo sapiens, MDA-MB-231, 96 h.
Data set [7] concerns Rattus norvegicus. The experiment in a line: Bioavailability in Sprague-Dawley rat at 30 mg/kg, po. The conditions noted are these: in vivo. It is filed as ADME, organism-based. An outline of the steps: as §1
Data set [8] relates to MDA-MB-231. Nature of the data set: Induction of cIAP1 degradation in human MDA-MB-231 cells at 10 nM after 24 hrs by Western blotting. The class given is functional, cell-based. An outline of the steps:
(§3)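 MDA-MB-231 cells were exposed to a range of concentrations for 24 hours. Whole-cell levels of cIAP-1, cleaved PARP and cleaved caspase-3 were then probed by Western blot.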
Background: Immunoblotting shows a protein as a band on a membrane.

The test system of data set [9] is Rattus norvegicus. The experiment in a line: Half life in Sprague-Dawley rat at 30 mg/kg, po. Details: dose 30 mg/kg, route oral. The conditions noted are these: in vivo. The class given is ADME, organism-based. An outline of the steps: as §1
For data set [10], the system named is MDA-MB-231. Nature of the data set: Induction of caspase 3 processing in human MDA-MB-231 cells at 100 nM after 24 hrs by Western blotting. The class given is functional, cell-based. An outline of the steps:
as §3

Data set [11] concerns MDA-MB-231. Nature of the data set: Reversal of human XIAP BIR3-mediated suppression of cytochrome c-induced caspase-3/-7 activity in human MDA-MB-231 cell lysate by cell free functional assay. An outline of the steps: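 Caspase-3/-7 in cell lysates was activated by adding cytochrome c and dATP. Recombinant XIAP BIR3 protein at 0.5 μM was used to suppress activation, and recovery of caspase-3/-7 activity was measured across compound doses. Activity was read at the 30-minute time point and expressed relative to maximum activation.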

The subject of data set [12] is Rattus norvegicus. Nature of the data set: Cmax in Sprague-Dawley rat at 30 mg/kg, po. It is filed as ADME, organism-based. Details: dose 30 mg/kg, route oral. Conditions: in vivo.
Data set [13] concerns Rattus norvegicus. Nature of the data set: AUC (0 to infinity) in Sprague-Dawley rat at 30 mg/kg, po. It is filed as ADME, organism-based, Plasma. Also on record: dose 30 mg/kg, route oral, time infinity. The conditions noted are these: in vivo. An outline of the steps: as §2
The subject of data set [14] is MDA-MB-231. The experiment in a line: Induction of PARP cleavage in human MDA-MB-231 cells at 100 nM after 24 hrs by Western blotting. It is filed as functional, cell-based. An outline of the steps: as §3

Chain of Baculoviral IAP repeat-containing protein 3 (Q13489 whole entry): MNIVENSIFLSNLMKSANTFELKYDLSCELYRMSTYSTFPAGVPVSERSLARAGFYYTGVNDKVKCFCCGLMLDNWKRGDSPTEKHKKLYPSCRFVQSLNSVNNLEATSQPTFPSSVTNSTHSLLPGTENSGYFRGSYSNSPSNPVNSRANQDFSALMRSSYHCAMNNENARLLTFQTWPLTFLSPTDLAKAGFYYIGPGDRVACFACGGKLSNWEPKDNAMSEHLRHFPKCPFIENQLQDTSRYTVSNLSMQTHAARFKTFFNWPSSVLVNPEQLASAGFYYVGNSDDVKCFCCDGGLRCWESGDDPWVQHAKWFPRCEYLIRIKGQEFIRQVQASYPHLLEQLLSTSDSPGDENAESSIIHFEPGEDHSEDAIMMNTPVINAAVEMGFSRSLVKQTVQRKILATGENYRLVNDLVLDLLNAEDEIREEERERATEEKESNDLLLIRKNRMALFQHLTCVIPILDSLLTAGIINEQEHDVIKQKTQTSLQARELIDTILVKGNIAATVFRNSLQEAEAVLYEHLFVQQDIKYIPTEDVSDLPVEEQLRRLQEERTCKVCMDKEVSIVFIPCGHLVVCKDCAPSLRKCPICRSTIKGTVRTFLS

A word on the Cmax: it is the highest concentration seen after dosing. As to `CN[C@@H](C)C(=O)N[C@H]1CCCC[C@H]2CC[C@@H](C(=O)NC(c3ccccc3)c3ccccc3)N2C1=O.Cl`, the t1/2 in data set [1] is 1.7 h. Also, in data set [2], the AUC is 482 µg/L. This molecule came in with a Cmax in data set [3] of 545 nM. This molecule also gave a F in data set [4] of 14%.
What is called Ki is a dissociation constant, usually derived from enzyme kinetics or from competition with a known ligand. High values mean a looser hold on the target, low ones a stronger hold on the target. For the molecule `CN[C@@H](C)C(=O)N[C@H]1CN(Cc2ccccc2)CC[C@H]2CC[C@@H](C(=O)NC(c3ccccc3)c3ccccc3)N2C1=O`, the inhibitory constant (Ki) in data set [5] came to 9.8 nM. That is a single-digit nanomolar value.
By IC50 is commonly meant the point on the concentration scale where inhibition reaches its midpoint. A lower IC50 goes with greater potency. On to `CN[C@@H](C)C(=O)N[C@H]1CNCC[C@H]2CC[C@@H](C(=O)NC(c3ccccc3)c3ccccc3)N2C1=O`, for which the concentration for half-maximal inhibition (IC50) in data set [6] worked out at 890 nM. The same molecule displayed an inhibitory constant (Ki) in data set [5] of 4.6 nM.
With `CN[C@@H](C)C(=O)N[C@H]1CN(C(=O)Cc2ccccc2)CC[C@H]2CC[C@@H](C(=O)NC(c3ccccc3)c3ccccc3)N2C1=O.Cl`, in data set [7], the F is listed as 24%. In addition, the result in data set [8], in data set [10] and in [14] was Active. Besides, the t1/2 in data set [9] is 4.7 h. Besides, the Activity entry in data set [11] was “Dose-dependent effect”. Also, the highest level in [12] (Cmax) was 532 nM. Moreover, the AUC in [13] is 1985 µg/L.
The molecule `CN[C@@H](C)C(=O)N[C@H]1CN(C)CC[C@H]2CC[C@@H](C(=O)NC(c3ccccc3)c3ccccc3)N2C1=O` showed a Ki in data set [5] of 17.5 nM.
